Screening data from PubChem.
Beta2AR agonist: activates human beta-2 adrenergic receptor causing internalization; P07550; Am2.2-beta2AR cells, FAP receptor internalization, flow cytometry; response, % (concentration not given with the values); 0.43% of 340,000 active; AID 504454;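 active = response above a set limit, near 3 SD of response in nonfluorescent compounds, cut at about 42% in these data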
TAAR1 antagonist: human TAAR1 antagonism; Q96RJ0; CHO RD-HGA16 TAAR1, Fluo-8 calcium fluorescence, antagonist; inhibition, % at 3 µM; 1.5% of 360,000 active;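 active = inhibition above a per-plate cutoff, the mean inhibition of test compounds on that plate plus 3 SD, cut at about 49% in these data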;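 note: 0% = DMSO plus EC80 beta-PEA response and 100% = DMSO alone without agonist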
Target sequence (Q96RJ0 whole entry, looked up): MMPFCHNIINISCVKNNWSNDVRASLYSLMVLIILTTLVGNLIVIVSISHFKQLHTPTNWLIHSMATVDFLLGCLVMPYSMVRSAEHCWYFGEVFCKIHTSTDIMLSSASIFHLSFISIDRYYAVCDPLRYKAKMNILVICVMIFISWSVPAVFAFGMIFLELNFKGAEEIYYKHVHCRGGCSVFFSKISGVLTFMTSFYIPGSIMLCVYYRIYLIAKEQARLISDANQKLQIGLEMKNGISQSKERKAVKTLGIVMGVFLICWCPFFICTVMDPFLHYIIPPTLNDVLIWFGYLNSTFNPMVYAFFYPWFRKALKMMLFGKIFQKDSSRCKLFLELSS
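Material: RD-HGA16 CHO cells with stable hTAAR1 and Gα16; Dosing: single nominal final test compound concentration of 3 µM; Schedule: seeding 17-24 h prior, 75-min 37 °C, 30-min RT dye loading; Detection: kinetic Fluo-8 calcium fluorescence measurement; Measure: % inhibition from peak post-agonist over basal fluorescence ratio; Benchmarks: vehicle and agonist controls.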
MC4R barr agon: activates human MC4R beta-arrestin recruitment. AID 540308. 0.98% of 360,000 active. P32245. U2OS MC4R beta-arrestin complementation, luminescence; percent of melanotan II response, DMSO zero. activation, % at 8.9 µM;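 active = activation above a per-plate cutoff, the mean activation of sample wells on that plate plus 3 SD, cut at about 8% in these data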
Target sequence (P32245 whole entry, looked up): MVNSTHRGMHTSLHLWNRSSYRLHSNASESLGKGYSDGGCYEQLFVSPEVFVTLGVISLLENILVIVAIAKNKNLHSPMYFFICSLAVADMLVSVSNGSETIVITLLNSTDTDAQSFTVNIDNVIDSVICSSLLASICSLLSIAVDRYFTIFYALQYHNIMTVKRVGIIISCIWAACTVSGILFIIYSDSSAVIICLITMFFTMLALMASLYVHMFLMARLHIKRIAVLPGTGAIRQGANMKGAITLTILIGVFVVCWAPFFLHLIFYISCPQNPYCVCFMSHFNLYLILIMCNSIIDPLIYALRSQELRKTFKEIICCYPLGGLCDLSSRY
HTR2A ag: mouse HTR2A agonism via beta-arrestin recruitment; P35363; CHO-K1 mHTR2A beta-arrestin complementation, luminescence; percent of 30 µM serotonin response; activation, % at 7.6 µM; 0.66% of 360,000 active; AID 624169;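 active = activation above a run cutoff, the mean activation of all tested compounds plus 3 SD, cut at about 14% in these data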;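 note: 0% = plate median of compound wells and 100% = 30 µM serotonin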
MC4R antagonist: human MC4R antagonism in cAMP assay; MC4R-expressing cells, MTII-stimulated cAMP, LANCE TR-FRET; inhibition, % at 6.5 µM; 0.48% of 360,000 active; AID 540295;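 active = inhibition above its plate's cutoff, the mean of tested wells on that plate plus 3 SD, cut at about 29% in these data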;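 note: 0% = Melanotan II alone and 100% = Melanotan II plus saturating MCL0020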
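material = U2OS cells stably expressing human melanocortin 4 receptor (MC4R) | also added = Melanotan II challenge | dosing = single nominal compound dose of 6.5 µM | detection = TR-FRET with Eu-cAMP and labeled anti-cAMP, 671 nm | replication = singlicate | timing = compound 30 min, challenge 1 h, detection 1 h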
TAAR1 agonist: human TAAR1 agonism; Q96RJ0; CHO RD-HGA16 TAAR1, Fluo-8 calcium fluorescence; vehicle wells 0%, saturating PEA agonist 100%; activation, % at 3 µM; 0.99% of 360,000 active; AID 624467;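 active = activation above the mean activation of all test compounds in the run plus 3 SD, cut at about 38% in these data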
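Assay system – CHO-derived RD-HGA16 cells with stable Gα16 and human TAAR1 · Compound dosing – one-point dosing at 3 µM (nominal) · Incubation – 17-24 h seeding, 75 min 37 °C dye, 30 min RT · Measured by – kinetic Fluo-8 calcium fluorescence · Control set – DMSO vehicle as 0%, PEA at EC100 as 100% · Repeats – single well for each compound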
OPRM1 ag: counter-screen for mouse HTR2A agonists: human mu opioid receptor agonists | shares compounds with HTR2A ag | 5.3% of 2,300 active | U2OS OPRM1 beta-arrestin PathHunter, luminescence; DMSO 0%, DAMGO 9.3 µM 100% | activation, % at 9.3 µM | AID 624380;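 active = mean activation above the mean of DMSO-only wells plus 3 SD, cut at about 0.5% in these data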
m5-HT2A ag conf: mouse HTR2A agonism confirmed; CHO-K1 PathHunter beta-arrestin recruitment, luminescence; DMSO 0%, 30 µM serotonin 100%; AID 624381; 19% of 2,300 active; activation, % at 7.6 µM; shares compounds with HTR2A ag;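 active = mean activation across triplicates above the hit threshold derived in the original primary screen, cut at about 15% in these data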
Active calls of the source: *. Most compounds without a hit are left out; they make up all but 4.3% or so of the library.

What do the screens show for `N#Cc1c(Br)n(C2OC(CO)C(O)C2O)c2ncnc(N)c12` (stereo unspecified)?
Beta2AR agonist: -8; TAAR1 antagonist: -1; MC4R barr agon: -3; HTR2A ag: 51*; MC4R antagonist: -3; TAAR1 agonist: 0; OPRM1 ag: 0; m5-HT2A ag conf: 100*

What do the screens show for `O=C(O)CN1C(=O)CN=C(c2ccccn2)c2cc(Cl)ccc21`?
Beta2AR agonist: 8; TAAR1 antagonist: -10; MC4R barr agon: 0; HTR2A ag: -8; MC4R antagonist: 0; TAAR1 agonist: 0

Results for O=C(COc1ccc(Br)cc1)N1CCN(Cc2c[nH]c3ccccc23)CC1 ?
Beta2AR agonist: 14; TAAR1 antagonist: 13; MC4R barr agon: 0; HTR2A ag: 56*; MC4R antagonist: 8; TAAR1 agonist: 19; OPRM1 ag: 0; m5-HT2A ag conf: 28*

What do the screens show for `CC(=O)c1cc(C#N)c(N2CCN(C)CC2)nc1C`?
Beta2AR agonist: 1; TAAR1 antagonist: 10; MC4R barr agon: 2; HTR2A ag: -3; MC4R antagonist: 6; TAAR1 agonist: 3

What do the screens show for `CCCCCCC(C)(C)c1ccc([C@@H]2C[C@H](O)CC[C@H]2CCCO)c(O)c1`?
Beta2AR agonist: 1; TAAR1 antagonist: -3; MC4R barr agon: 5; HTR2A ag: 29*; MC4R antagonist: 14; TAAR1 agonist: 2; OPRM1 ag: 0.8*; m5-HT2A ag conf: 23*

Results for O=C(COc1ccc2ccccc2c1)N1CCN(Cc2c[nH]c3ccccc23)CC1 ?
Beta2AR agonist: 9; TAAR1 antagonist: 21; MC4R barr agon: 1; HTR2A ag: 34*; MC4R antagonist: 1; TAAR1 agonist: 31; OPRM1 ag: 0; m5-HT2A ag conf: 19*

What do the screens show for `CC(=O)N1CCC(N2CCCC(C(=O)c3cccc(Cl)c3)C2)CC1` (stereo unspecified)?
Beta2AR agonist: -4; TAAR1 antagonist: 12; MC4R barr agon: 0; HTR2A ag: 36*; MC4R antagonist: -2; TAAR1 agonist: 0; OPRM1 ag: 0; m5-HT2A ag conf: 86*

How did Clc1cccc(CNCCc2c[nH]c3ccccc23)c1 do in these assays?
Beta2AR agonist: 25; TAAR1 antagonist: 9; MC4R barr agon: 1; HTR2A ag: 42*; MC4R antagonist: -2; TAAR1 agonist: 14; OPRM1 ag: 0; m5-HT2A ag conf: 19*

Results for NC(Cc1ccc(Cl)cc1)c1csc(Nc2ncccn2)n1 (stereo unspecified) ?
TAAR1 antagonist: -21; MC4R barr agon: 1; HTR2A ag: 5; MC4R antagonist: 0; TAAR1 agonist: 32

Results for CN1CCN(C(=O)Cc2ccccc2)CC1 ?
Beta2AR agonist: -5; TAAR1 antagonist: -1; MC4R barr agon: 3; HTR2A ag: 20*; MC4R antagonist: -3; TAAR1 agonist: 0; OPRM1 ag: -1; m5-HT2A ag conf: 1

What do the screens show for `Cc1nc2cc(OC(=O)N(C)Cc3cccc(-c4ccncc4)c3)ccc2s1`?
HTR2A ag: 20*; OPRM1 ag: 0; m5-HT2A ag conf: -4

How did CC1CN1c1cc2c(c3c1ccn3C)C1CCC2C1 (stereo unspecified) do in these assays?
TAAR1 antagonist: -9; HTR2A ag: 7; TAAR1 agonist: 0

What do the screens show for `CCN1CCN(c2cc(N3CCCC3)c([N+](=O)[O-])cc2F)CC1`?
Beta2AR agonist: -3; TAAR1 antagonist: 0; MC4R barr agon: -4; HTR2A ag: -7; MC4R antagonist: -1; TAAR1 agonist: 2

What do the screens show for `FC(F)(F)c1ccc(CNCCc2c[nH]c3ccccc23)cc1`?
Beta2AR agonist: 7; TAAR1 antagonist: -18; MC4R barr agon: 3; HTR2A ag: 2; MC4R antagonist: 1; TAAR1 agonist: 16

What do the screens show for `c1ccc2c(CN3CCCCC3)c[nH]c2c1`?
Beta2AR agonist: 4; TAAR1 antagonist: -30; MC4R barr agon: -2; HTR2A ag: 4; MC4R antagonist: 2; TAAR1 agonist: 1

What do the screens show for `O=C(Cc1ccccc1)N1CCN(Cc2ccccc2Cl)CC1`?
Beta2AR agonist: -2; TAAR1 antagonist: -9; MC4R barr agon: 0; HTR2A ag: 22*; MC4R antagonist: 0; TAAR1 agonist: 8; OPRM1 ag: -1; m5-HT2A ag conf: 2

Results for CC[C@H](C)[C@@H]1NC(=O)CNC(=O)c2csc(n2)[C@H](C(C)(C)O)OC(=O)C(C)(C)[C@H](CCCC(C)(Cl)Cl)OC(=O)c2csc1n2 ?
TAAR1 antagonist: -17; HTR2A ag: 15*; TAAR1 agonist: -1; OPRM1 ag: 0; m5-HT2A ag conf: 5

Results for Nc1ccccc1C(=O)OCc1ccc([N+](=O)[O-])cc1 ?
Beta2AR agonist: 13; TAAR1 antagonist: -3; MC4R barr agon: -3; HTR2A ag: -1; MC4R antagonist: 0; TAAR1 agonist: 11

How did COC1=CCC2([N+](=O)[O-])CN(C)CC1([N+](=O)[O-])C2 (stereo unspecified) do in these assays?
Beta2AR agonist: -4; TAAR1 antagonist: 0; MC4R barr agon: 1; HTR2A ag: 7; MC4R antagonist: -2; TAAR1 agonist: 0

What do the screens show for `O=C(Oc1c(Cl)cc(Cl)c2ccccc12)N1CCCCC1`?
Beta2AR agonist: 30; TAAR1 antagonist: 14; MC4R barr agon: 4; HTR2A ag: 15*; MC4R antagonist: -5; TAAR1 agonist: 21; OPRM1 ag: 0; m5-HT2A ag conf: 6

How did Cc1cccc(OCC(O)CN2CC2)c1 (stereo unspecified) do in these assays?
TAAR1 antagonist: -6; MC4R barr agon: 0; HTR2A ag: 2; MC4R antagonist: 6; TAAR1 agonist: 0

What do the screens show for `NC1CCc2cc(O)c(O)cc2C1` (stereo unspecified)?
Beta2AR agonist: -2; TAAR1 antagonist: -28; MC4R barr agon: 0; HTR2A ag: 58*; MC4R antagonist: -13; TAAR1 agonist: 39*; OPRM1 ag: 0; m5-HT2A ag conf: 153*

How did CC(=O)c1cccc(OCC(O)CN2CC=C(c3ccccc3)CC2)c1 (stereo unspecified) do in these assays?
Beta2AR agonist: -11; TAAR1 antagonist: -6; MC4R barr agon: 0; HTR2A ag: 19*; MC4R antagonist: 2; TAAR1 agonist: 9; OPRM1 ag: -1; m5-HT2A ag conf: 79*
